From PubChem
Shown are actives, neighbours in structure and some others; about 2% of the full set was active somewhere.
CAL PDZ FP-1: blocks peptide binding to the human CAL PDZ domain; Q9HD26; AID 602252; inhibition, % at 24.9 µM; purified CAL PDZ, TMR-peptide fluorescence polarization, 1 h; hit rate 0.92% among 300,000;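 active means mean inhibition of at least 30% with at least half of replicates also reaching 30%; inconclusive means no clear call, values can overlap the other calls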;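 further: 0% = DMSO neutral control and 100% = excess unlabeled competitor peptide PRC23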
NTR1 agonist: agonists of human neurotensin receptor NTR1. P30989. activation, % at 20 µM. AID 493036. hit rate 0.17% among 330,000. NTR1-U2OS beta-arrestin-GFP spot imaging, agonist mode;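 active means activation at or above 40% of the spot to cytoplasm intensity ratio, with at least 20 cells analyzed; inconclusive means wells under 20 cells, flagged as cytotoxic or low count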;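 further: 0% = DMSO without peptide and 100% = 100 nM NTR1 peptide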
Target sequence (P30989 whole entry, looked up): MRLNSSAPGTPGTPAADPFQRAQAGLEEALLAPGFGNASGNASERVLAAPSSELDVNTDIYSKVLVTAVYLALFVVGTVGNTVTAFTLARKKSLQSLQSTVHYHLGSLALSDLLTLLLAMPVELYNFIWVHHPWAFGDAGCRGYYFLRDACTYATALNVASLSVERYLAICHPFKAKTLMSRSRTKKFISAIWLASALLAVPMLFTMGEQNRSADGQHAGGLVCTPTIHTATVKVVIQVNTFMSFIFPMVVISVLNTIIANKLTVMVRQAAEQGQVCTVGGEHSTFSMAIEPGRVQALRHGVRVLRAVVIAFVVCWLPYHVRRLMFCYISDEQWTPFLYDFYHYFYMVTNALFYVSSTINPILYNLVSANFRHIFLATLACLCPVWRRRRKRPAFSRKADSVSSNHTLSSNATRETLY
CAL PDZ FP-2: inhibitors of human CAL PDZ peptide binding. Q9HD26. purified CAL PDZ, TMR-peptide fluorescence polarization, 1 h. inhibition, % at 20 µM. hit rate 0.02% among 330,000. AID 504414;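 active means highest replicate inhibition of at least 40%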;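 further: plate controls were DMSO neutral control wells for no effect and unlabeled competitor peptide control wells for full effect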
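material = purified tagged CAL PDZ domain construct (CerCALP) | compound dosing = 20 µM, one dose | times = 1 h at RT | measured by = fluorescence polarization from S- and P-plane intensities, G-factor corrected | read-out = inhibition from polarization loss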
PKA-R2B act: activates the human PKA-R2B holoenzyme complex. PKA-R2B holoenzyme dissociation, Cy5-IP20 fluorescence polarization; R2B truncated from residue 108, S112A mutant; 0% DMSO only, 100% 113 µM cGMP. activation, % at 11.4 µM. hit rate 0.079% among 340,000. AID 504700;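 active means activation above a cutoff set at the mean over all compounds plus 3 SD, cut at about 18% in these data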;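 further: higher means more holoenzyme dissociation and a rise in polarization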
dFosB activator: enhances mouse delta FosB homodimer DNA binding; P13346; purified delta FosB, TAMRA-CDK5 oligo fluorescence polarization; percent of positive-control signal above neutral wells; activation, % at 25 µM; hit rate 0.99% among 340,000;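 active means mean activation above about 17%, with every replicate also reaching it, limit read from the data, passing the limit was not always enough; inconclusive means only one of the two conditions met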
PKA-R1A act: PKA-R1A complex activation | AID 504707 | activation, % at 11.4 µM | hit rate 0.083% among 340,000 | PKA-R1A dissociation, Cy5-IP20 fluorescence polarization; scaled: DMSO 0%, 113 µM cGMP 100% | P00514+P68181;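 active means percent activation above the mean of all tested compounds plus 3 SD, cut at about 19% in these data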;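 further: higher means more PKAc released from R1A so a rise in polarization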
Numbers without * were called inactive; ? = inconclusive; nt = not tested or not shown.

SMILES | CAL PDZ FP-1 | NTR1 agonist | CAL PDZ FP-2 | PKA-R2B act | dFosB activator | PKA-R1A act
CCn1cc(C(=O)N[C@H](C(=O)O)C(C)C)c(=O)c2cc3c(cc21)OCO3 | 46* | 0 | nt | 7 | 1 | -2
CCSc1nc2c(c(=O)[nH]1)C(c1ccncc1)C(C(=O)OC(C)C)=C(C)N2 (centres undefined) | -1 | -1 | -5 | -3 | -3 | -6
COc1ccccc1NC(=O)/C(=C\c1cccnc1)NC(=O)c1ccc(C)cc1 | 42* | 0 | -1 | -2 | -15 | 10
CCOc1nc(-c2ccccc2)ncc1Oc1ccccc1 | nt | 7 | nt | nt | nt | nt
COc1ccc(S(=O)(=O)N(C)c2nc3ccccc3n3c(CC(C)C)nnc23)cc1 | -6 | 4 | -1 | -11 | -7 | -4
COCC(=O)N1CCC(Oc2ccc(C(=O)NCc3cnc(C)cn3)cc2)CC1 | 57* | 2 | 7 | 3 | 6 | -2
O=C(c1cc(-c2ccc(Cl)cc2Cl)on1)N1CCCC1 | 35* | 2 | -2 | -7 | -12 | -3
COc1ccc(OC)c(S(=O)(=O)NCCS(=O)(=O)N2CCN(c3ccccc3)CC2)c1 | 35* | 3 | -1 | 0 | -9 | -7
CCOC(=O)c1oc2ccccc2c1COC(=O)CNC(=O)c1ccco1 | -4 | 0 | -2 | -7 | -3 | -3
COc1cc(SC)ccc1C(=O)Nc1ccncc1 | 31* | 0 | -2 | 4 | -11 | 4
Cc1c(NC(=O)CSc2ccccc2C(=O)Nc2cccnc2)c(=O)n(-c2ccccc2)n1C | 83* | -1 | -2 | 5 | -2 | 8
Cc1c(Cl)c([N+](=O)[O-])nn1CC(=O)Nc1c(C)n(C)n(-c2ccccc2)c1=O | 53* | 1 | -1 | 1 | 6 | -6
C=CCn1c(NCCOC)nc2c1c(=O)n(C)c(=O)n2C | 44* | 0 | 1 | 10 | 2 | 3
O=C(NCc1csc(-c2cccs2)n1)C1CCCCC1 | 33* | 1 | 0 | -5 | 1 | -3
O=C(NNc1ccccc1)NC(Cc1ccccc1)C(=O)O (centres undefined) | -2 | nt | 0 | 5 | 3 | 6
COc1cc(C(=O)N/N=C/c2ccc(OC)c(CN3CCN(c4ccc(F)cc4)CC3)c2)ccc1O | -4 | 2 | -2 | 3 | 39* | -10
O=C(CCC(=O)NNC(=O)COc1ccccc1)NCc1ccccc1 | -3 | 3 | -1 | 2 | 5 | 9
Cc1noc(C)c1COc1ccc(CC(=O)NCCc2ccccc2)cc1 | 108* | 0 | 0 | -2 | -4 | -9
Cc1ccc(C(=O)Nc2cnc3ccccn3c2=O)cc1 | 1 | -1 | -1 | -1 | -1 | -1
CCCCN1C(=O)C(CC(=O)NCc2ccco2)CC(C(=O)N2CCOCC2)=C1C (centres undefined) | nt | nt | nt | -7 | nt | 7
COC(=O)c1sccc1NC(=O)CC1NCCNC1=O (centres undefined) | 130* | 0 | -1 | -5 | 0 | -12
O=C(Nc1ccc(N2CCCC2)cc1)c1cc(Cl)ccc1Cl | nt | 7 | -2 | 1 | 135* | 6
CCOC(=O)c1c(CN2CCN(C)CC2)n(-c2ccccc2)c2cc(Br)c(O)cc12 | -3 | 23 | -2 | 4 | -4 | -4
COC(=O)c1ccc(NC(=O)C2CC3CCC2C3)cc1 (centres undefined) | 32* | 0 | -3 | -2 | -4 | 3
C=CCNC(=O)c1cc(-c2ccc3c(c2)OCO3)on1 | -4 | 1 | 0 | 15 | 8 | -4
SMILES | CAL PDZ FP-1 | NTR1 agonist | CAL PDZ FP-2 | PKA-R2B act | dFosB activator | PKA-R1A act
Cc1ccccc1C(=O)NN1CCOCC1 | 82* | -1 | 0 | -5 | -1 | -8
CCn1ncc(/C=N/N=C2\CCC3C4CCc5cc(O)ccc5C4CCC23C)c1C (centres undefined) | 46* | 10 | 0 | -3 | -8 | -2
CCOc1cccc(N2CCN(CCNC(=O)Nc3ccc(C)cc3)CC2)c1C | 37* | 4 | 0 | 0 | -7 | -10
Cn1ncc2c(=O)[nH]c(N)nc21 | -1 | nt | -1 | -9 | -1 | -7
Cc1ccc(NC(=O)CSc2nc(N)cc(=O)[nH]2)cc1S(=O)(=O)N1CCCCC1 | -5 | 2 | -2 | -14 | -8 | -8
COc1ccc(/C(O)=C(\C#N)c2nc3ccccc3n2C)cc1OC | nt | 3 | -4 | 2 | -3 | -5
CCOC(=O)N1CCN(C(=O)Cn2nc(C)n3nc(-c4ccc(OC)cc4)cc3c2=O)CC1 | 1 | 0 | -2 | -18 | -3 | -4
O=c1ccc2[n+]([O-])c3ccc(O)cc3oc-2c1 | 71* | nt | 43* | 6 | 40* | 11
O=C(CNC(=O)c1ccccc1)N=Nc1c(O)[nH]c2ccc(Br)cc12 | 14 | 3 | -2 | 3 | 46* | 3
CCN1C(=O)/C(=C\C=C2/C=CC=CN2CC)SC1=S | 5 | 2 | -1 | -2 | 25* | 4
Cc1ccc(S(=O)(=O)NCC2CCC(C(=O)NCCCN3CCOCC3)CC2)cc1 (centres undefined) | 39* | -1 | -4 | 4 | -1 | -6
CC(O)CN1CCN(C(=O)CN2C(=O)NC(c3ccccc3)(c3ccccc3)C2=O)CC1 (centres undefined) | nt | 0 | -1 | 0 | -8 | 2
CC(=O)Nc1ccc(-c2csc(NC(=O)C3CSC4(C)CCC(=O)N34)n2)cc1 (centres undefined) | -4 | 2 | -5 | -7 | -2 | 0
COc1cc(C=CC(=O)OCC=Cc2ccc3c(c2)OCO3)cc(OC)c1OC | nt | nt | 1 | -5 | -5 | 6
CC(C)CSc1nnc(N)s1 | 58* | 1 | -1 | -3 | -4 | 9
C(=N\Nc1nc2ccccc2[nH]1)/c1ccccc1 | 0 | -1 | 2 | -11 | -1 | -17
CCOc1ccc(C(=O)COC(=O)CNC(=O)C2CCCCC2)cc1 | -2 | 2 | 1 | -2 | 2 | -10
Cc1nc(N)[nH]c(=O)c1CCCNc1ccc([N+](=O)[O-])cc1 | -1 | nt | 0 | 4 | -1 | -4
COc1ccc(NC(=O)C2CCN(S(=O)(=O)c3ccc(OC)c(OC)c3)CC2)c(OC)c1 | -16 | -5 | -1 | -3 | -5 | -4
CCC(=O)Oc1ccc(NC(=O)c2ccco2)cc1 | 0 | 0 | 0 | -9 | -4 | 2
COC(=O)c1ccc(S(=O)(=O)NCCc2ccccc2OC)n1C | 69* | 0 | -1 | -1 | -5 | -12
COc1ccc(OC)c(-c2csc(NC(=O)c3ccc4c(c3)OCO4)n2)c1 | 80* | 6 | 1 | -5 | 4 | 2
Cc1ccc(C)c(NC(=O)C2CCCN(S(=O)(=O)c3ccc4[nH]c(=O)ccc4c3)C2)c1 (centres undefined) | -4 | 1 | 1 | -4 | 6 | -6
CCC1NC(=O)c2ccccc2N1c1cccc(Cl)c1 (centres undefined) | nt | 2 | -1 | -9 | 3 | -2
